Measured values from paper PMC3263826 (ACS medicinal chemistry letters, 2011).

Legend:
human MAO A = biological target: T1, human MAO A (Homo sapiens, UniProt P21397); assay: Inhibition of purified recombinant human MAO A; format: biochemical; conditions: for inhibition pattern with MAO A: species not given
T1 sequence (P21397 1-527): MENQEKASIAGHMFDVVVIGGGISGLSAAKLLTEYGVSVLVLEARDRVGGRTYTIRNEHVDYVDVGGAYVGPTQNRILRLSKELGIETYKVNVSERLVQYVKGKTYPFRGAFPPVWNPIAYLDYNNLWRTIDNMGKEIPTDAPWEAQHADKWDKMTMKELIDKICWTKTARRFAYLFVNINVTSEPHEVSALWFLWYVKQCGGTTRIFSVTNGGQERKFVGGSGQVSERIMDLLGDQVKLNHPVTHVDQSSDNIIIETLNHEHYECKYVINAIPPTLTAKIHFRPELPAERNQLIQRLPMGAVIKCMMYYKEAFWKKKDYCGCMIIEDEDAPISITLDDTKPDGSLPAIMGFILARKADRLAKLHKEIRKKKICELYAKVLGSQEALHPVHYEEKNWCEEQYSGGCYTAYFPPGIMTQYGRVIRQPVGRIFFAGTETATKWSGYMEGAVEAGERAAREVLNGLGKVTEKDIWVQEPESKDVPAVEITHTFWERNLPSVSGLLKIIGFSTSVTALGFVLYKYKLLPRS

rat MAO A = biological target: T2, rat MAO A (Rattus norvegicus, UniProt P21396); assay: Inhibition of purified recombinant rat MAO A; format: biochemical; conditions: accessible concentration range (~100 μM)
T2 sequence (P21396 1-526): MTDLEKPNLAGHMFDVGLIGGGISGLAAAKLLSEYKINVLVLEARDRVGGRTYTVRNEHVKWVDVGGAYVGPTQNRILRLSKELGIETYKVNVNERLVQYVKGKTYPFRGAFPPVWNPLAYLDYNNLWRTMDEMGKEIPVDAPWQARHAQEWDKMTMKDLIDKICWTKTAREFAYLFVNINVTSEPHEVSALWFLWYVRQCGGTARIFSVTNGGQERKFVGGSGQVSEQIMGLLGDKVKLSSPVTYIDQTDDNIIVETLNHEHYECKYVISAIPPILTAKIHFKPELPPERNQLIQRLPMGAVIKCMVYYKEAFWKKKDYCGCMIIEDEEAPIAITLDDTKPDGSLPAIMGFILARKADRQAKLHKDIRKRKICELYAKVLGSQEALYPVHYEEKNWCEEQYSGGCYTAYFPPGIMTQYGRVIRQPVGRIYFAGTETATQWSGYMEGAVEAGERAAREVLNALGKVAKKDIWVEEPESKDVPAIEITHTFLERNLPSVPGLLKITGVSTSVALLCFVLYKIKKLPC

human MAO B = biological target: T3, human MAO B (Homo sapiens, UniProt P27338); assay: Inhibition of purified recombinant human MAO B; format: biochemical; conditions: for inhibition pattern with MAO B: species not given
T3 sequence (P27338 1-520): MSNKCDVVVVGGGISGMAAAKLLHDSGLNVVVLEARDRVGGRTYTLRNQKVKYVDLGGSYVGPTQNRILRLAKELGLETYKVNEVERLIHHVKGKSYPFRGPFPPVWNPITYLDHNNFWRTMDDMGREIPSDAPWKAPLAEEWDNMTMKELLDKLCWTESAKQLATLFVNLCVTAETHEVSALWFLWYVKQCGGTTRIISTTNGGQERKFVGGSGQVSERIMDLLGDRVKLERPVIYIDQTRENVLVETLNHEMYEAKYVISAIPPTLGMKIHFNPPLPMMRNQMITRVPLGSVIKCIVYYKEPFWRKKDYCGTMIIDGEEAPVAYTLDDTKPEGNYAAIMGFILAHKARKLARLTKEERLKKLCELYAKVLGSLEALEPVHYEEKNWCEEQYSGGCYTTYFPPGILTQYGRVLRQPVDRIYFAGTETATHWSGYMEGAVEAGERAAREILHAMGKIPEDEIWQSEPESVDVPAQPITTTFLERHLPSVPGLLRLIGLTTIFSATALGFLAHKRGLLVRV

[1] = biological target: human histone demethylase LSD1 (Homo sapiens, UniProt O60341); assay: Inhibition of human histone demethylase LSD1; format: biochemical; conditions: concentrations up to 100 μM
Summary of the method: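 Enzyme is recombinant human LSD1 purified as a complex with CoREST. Test compound was assayed at concentrations up to 100 μM.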

[2] = tested on: MPTP-mouse model for Parkinson's disease; conditions: cited from earlier work
[3] = cited from earlier work

inhibitory activity against human MAO A (human MAO A; accessible concentration range (~100 μM))	inhibitory activity against rat MAO A (rat MAO A)	inhibition pattern with MAO B (human MAO B)	inhibition of LSD1 [1]	inhibition pattern with MAO A (human MAO A)	substrate of MAO A (human MAO A; time course of hours)	substrate of MAO B (human MAO B; time course of hours)	SMILES	neuroprotection in MPTP-mouse model [2]	brain (therapeutic neuroprotective) concentration ([3]; monkey, in vivo)	plasma concentration ([3]; monkeys with induced symptoms characteristic of Parkinson's disease)
does not exhibit any inhibitory activity	does not exhibit any inhibitory activity	competitively	No inhibition	–	–	–	CCc1ccc(CCOc2ccc(CC3SC(=O)NC3=O)cc2)nc1 (centres unmarked) [Pioglitazone, pioglitazone]	effective neuroprotectant	~ 0.14 μM	~ 4.9 μM
–	–	competitively	No inhibition	competitively	very slow substrate	very slow substrate	CN(CCOc1ccc(CC2SC(=O)NC2=O)cc1)c1ccccn1 (centres unmarked) [Rosiglitazone, rosiglitazone]	–	–	–
–	–	non-competitive	–	non-competitive	–	–	Cc1c(C)c2c(c(C)c1O)CCC(C)(COc1ccc(CC3SC(=O)NC3=O)cc1)O2 (centres unmarked) [Troglitazone, troglitazone]	–	–	–
